Sampled rows, rich in hits. Any-hit rate of the full collection: about 2.4%.
RanGTP-Imp inh: disruptors of Ran-importin-beta complex formation – biochemical, FRET, CFP-Ran, YFP-importin-beta, homogeneous, primary screen. AID 2216. hit rate 1.1% among 300,000. cell-free CFP-Ran/YFP-importin-beta FRET ratio. inhibition, % (test concentration not listed);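 active means more than half of the replicate wells show a fall in the fluorescence ratio signal beyond about 16%, limit read from the data, passing the limit was not always enough; inconclusive means exactly half of the replicate wells pass the set limit; inactive means fewer than half of replicates pass the limit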;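 further: 0% = DMSO wells and 100% = Ran loaded with GDP instead of GTP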
Runt-SMMHC FRET: blocks binding of human RUNX1 Runt domain to CBFb-SMMHC; hit rate 0.74% among 220,000; inhibition, % at 20 µM; Cerulean-Runt/Venus-CBFb-SMMHC FRET ratio 530/480, 1 h; Q01196+Q13951;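 active means mean inhibition across duplicate retests at 20 µM reaching about 50%, limit read from the data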;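 further: 0% = DMSO wells and 100% = wells with excess untagged CBFb-SMMHC; inhibitors lower the FRET ratio by blocking Runt binding to CBFb-SMMHC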
Runt-CBFb FRET: inhibitors of human RUNX1 Runt domain binding to CBFb; Q01196+Q13951; Cerulean-Runt/Venus-CBFb FRET ratio 530/480, 1 h; inhibition, % at 20 µM; hit rate 0.46% among 220,000; AID 1496;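 active means inhibition over about 50% at 20 µM in the single-dose screen, limit read from the data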;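 further: 0% = DMSO wells and 100% = excess unlabeled CBFb competitor control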
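Measured by: fluorescence energy transfer, 422 nm excitation, 530/480 nm emission; Assay system: Cerulean-Runt domain; Medium: Tris pH 7.5 buffer with BSA; Measure: loss of energy transfer signal; Controls: 5 µM unlabeled CBFb as full-inhibition high control; Incubation: protein complex preformed 1 h, compound exposure 1 h, room temperature, dark.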
MEX-5 binding: C. elegans MEX-5 TCR-2 RNA binding activity; activity score (negative = inhibition of binding), % at 10 µM; AID 1832; Q9XUB2; MEX-5/FITC-TCR2 RNA binding, fluorescence polarization; stronger effect = lower value; hit rate 0.38% among 300,000;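 active means inhibition past about -25% in most replicates, and total fluorescence under double the plate's negative control median, limit read from the data; inconclusive means replicates evenly split on the limit, or fluorescence at least double controls; inactive means too little inhibition in most replicates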;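 further: 0% = DMSO and -100% = 5 µM competing unlabeled TCR2 RNA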
EBV gp42 block: EBV gp42 inhibition; inhibition, % (tested at 21.74 µM); hit rate 0.42% among 220,000; Fluorescence polarization binding assay, mP read-out; in the data active means inhibition above about 50%
LANA-H2A inh: blocks KSHV LANA binding to histone H2A/H2B. cell-free LANA-H2A/H2B peptide, fluorescence polarization. inhibition, % (no concentration beside the values). hit rate 0.6% among 320,000. Q9QR71; in the data active means inhibition mostly above about 10%, no sharp cut-off; inactive means mostly below about 6.7%
Starred values were filed as active, the others as inactive; u = inconclusive; x = no result shown; + = active, no number.

SMILES	RanGTP-Imp inh	Runt-SMMHC FRET	Runt-CBFb FRET	MEX-5 binding	EBV gp42 block	LANA-H2A inh
COc1ccc(C(=O)Nc2nc3ccccc3c(=O)[nH]2)cc1	1.0	-0.1	0.6	3.1	-3.2	39.8*
CCC(=O)Nc1sc2c(c1C(=O)OC)CCN(Cc1ccccc1)C2	91.8*	x	x	1.5	x	-0.5
Cc1ccc(-n2nc3c(c2NC(=O)c2ccc(F)c(F)c2)CS(=O)(=O)C3)cc1	-0.6	x	x	0.4	x	109.2*
CCOC(=O)c1cc2c(=O)n3cccc(C)c3nc2n(Cc2ccco2)c1=NC(=O)c1cccnc1	x	62.6*	102.2*	x	20.6	x
CC1(c2ccc(OC(F)F)cc2)NC(=O)N(/N=C/c2c(O)ccc3ccccc23)C1=O (configuration not stated)	7.1	71.2*	38.6	1.7	-20.1	-3.6
O=Cc1ccc(Oc2cnccn2)cc1	-1.6	-0.1	-0.7	-0.8	-13.4	-3.3
COc1ccc(C(=O)NCCCn2cccn2)cc1OC1CCN(C(C)=O)CC1	0.9	x	x	0.3	x	x
N#CC(C#N)=C1C=C2C=C(N3CCCCCC3)CCC2CC1 (configuration not stated)	44.5*	82.6*	4.2	u	-90.8	x
FC(F)(F)c1nc(SCc2ccccc2)n[nH]1	2.0	x	x	2.6	x	-3.5
N#CC1(C#N)CC(C=O)=C(N)C1(C#N)CC(=O)C12CC3CC(CC(C3)C1)C2 (configuration not stated)	2.9	40.1	18.5	1.1	142.1*	-8.7
CCOC(=O)N1CCC(NC(=O)c2cc3cc4cc(OC)ccc4nc3o2)CC1	21.0*	2.3	-4.5	2.8	10.7	-3.0
CCN(CC)CCN1C(=O)c2cccc3cc(N)cc(c23)C1=O	-19.8	-122.2	-38.5	-68.6*	101.2*	2.8
COc1ccc(/C=C2\N=C(C)OC2=O)cc1[N+](=O)[O-]	-0.6	-2.7	-1.9	-6.4	-14.0	1.4
CC(C)CN1CCN(Cc2ccc(CN3CCCCC3)s2)CC1CCO (configuration not stated)	-6.2	-1.5	0.4	0.0	-2.6	41.4*
C/C=C/C=C/[C@H]1Cc2cc(O)cc(O)c2O1	22.0*	-22.4	3.9	-8.7	53.8*	5.9
O=C(C1=NN(c2ccccc2)C2C(=O)N(c3ccccc3Cl)C(=O)C12)c1ccccc1 (configuration not stated)	-130.6	-10.6	-301.6	-27.7*	53.0*	4.7
COC(=O)C1=CN(CCCN2CCCC2=O)C=C(C(=O)OC)C1c1ccccc1C(F)(F)F	115.8*	-15.6	10.3	1.7	-14.3	1.3
Cc1cc(NS(=O)(=O)c2ccc(NC(=O)c3cc4c(=O)n5ccccc5nc4s3)cc2)nc(C)n1	7.5	74.1*	32.8	-4.4	14.0	x
CC(=O)Nc1cccc(N)c1	x	x	x	x	x	27.5*
O=C(O)CC(C(=O)O)N1C(=O)/C(=C/C=C/c2ccco2)SC1=S (configuration not stated)	-5.2	-2.4	38.9	-65.6*	-11.3	11.8
C=C1c2cc(C)c(C)cc2NC(=O)N1c1ccccc1	-0.1	60.2*	2.9	-0.7	-10.5	-6.5
Cc1cc(C)c2c(c1)C1C=CCC1C(c1ccc(S(=O)(=O)N3CCOCC3)cc1)N2 (configuration not stated)	2.9	-1.8	6.5	-0.5	-10.9	-15.5
CC(CCc1ccccc1)NC(=O)CN1CCN(c2ccccc2)CC1 (configuration not stated)	5.9	2.0	0.1	1.3	-14.7	4.4
Nc1nc(-c2cc(O)ccc2[N+](=O)[O-])cc(-c2ccccc2)c1[N+](=O)[O-]	34.0*	x	x	-16.1	x	-3.7
COc1ccc(S(=O)(=O)N2c3ccccc3NC(=O)CC2C)cc1 (configuration not stated)	-0.4	x	x	0.3	x	-1.2
SMILES	RanGTP-Imp inh	Runt-SMMHC FRET	Runt-CBFb FRET	MEX-5 binding	EBV gp42 block	LANA-H2A inh
O=S(=O)(N/N=C1\CCCc2ccccc21)c1ccccc1	x	x	x	x	x	13.9*
COc1ccc(NC(=O)CN2C(=O)COc3ccc(S(=O)(=O)N4CCCCCC4)cc32)cc1	2.6	x	x	-3.4	x	-2.2
C=CCn1c(SCc2cc(=O)n3ccsc3n2)nc2ccccc2c1=O	3.8	-1.4	0.0	1.0	8.5	-10.0
O=C(Nc1sc2c(c1C(=O)O)CCC2)c1ccco1	-5.8	-2.2	6.3	0.5	-3.4	2.7
Cc1ccccc1CS(=O)(=O)Cc1ccc(C(=O)NCCc2ccccc2)o1	-4.5	x	x	-1.0	x	14.8*
CC1(C)CC(=O)c2cc(N=C/C(C(=O)c3ccccc3)=C(\O)c3ccccc3)c(=O)oc2C1	4.7	-2.4	-0.3	-3.6	2.6	1.2
CC(C)c1nc(SCC(=O)N2CC(=O)Nc3ccccc32)c2ccccc2n1	-1.1	-0.7	-4.1	-0.8	9.3	1.3
COc1cc(CC(=O)NCCCc2ccccc2)cc(OC)c1OC	1.8	x	x	-0.2	x	-0.1
CCN(C[C@H]1N[C@@](Cc2ccccc2)(C(=O)OC)[C@H]2C(=O)N(C)C(=O)[C@@H]12)C(=O)NC(C)C	x	x	x	x	x	+
COc1ccccc1C1C(C(=O)c2sc(C)nc2C)=C(O)C(=O)N1CCN1CCOCC1 (configuration not stated)	-0.4	5.2	2.9	-1.1	-18.5	16.7*
COc1ccc(C(=O)NC2(C(F)(F)F)C(=O)N(Cc3ccco3)C3=C2C(=O)CC(C)(C)C3)cc1OC (configuration not stated)	-0.4	1.6	x	u	77.3*	2.0
C=CCc1cccc2cc(C(=O)Nc3ccc(F)cc3)c(=O)oc12	-0.7	-0.4	0.5	2.7	-9.2	-0.4
Oc1ccc2ccccc2c1/C=N/n1cnnc1	3.3	115.5*	66.7*	-3.5	-4.1	-2.4
CN1CCN(C(=O)c2cc3c(C(F)(F)F)nn(C)c3s2)CC1	-2.7	-2.5	0.0	1.1	-6.1	17.4*
CC1CC(C)CN(C(=O)COC(=O)c2ccc3c(c2)OCCO3)C1 (configuration not stated)	x	x	x	x	x	3.6
CC(=O)Nc1nc(C)c(-c2csc(Nc3cccc([N+](=O)[O-])c3)n2)s1	u	8.5	0.3	2.0	62.7*	10.9
CC1CCCN(c2sc(S(C)(=O)=O)nc2S(=O)(=O)c2ccc(Cl)cc2)C1 (configuration not stated)	4.8	x	x	2.1	x	-4.8
O=C(COC(=O)c1cncc(Br)c1)NCc1cccs1	x	x	x	x	x	-1.2
Cc1c(-c2cccc(Cl)c2)nc2ccccc2c1C(=O)NC1CC1	x	x	x	x	x	2.9
Cc1ccccc1OCC(=O)Nc1nnc(COc2ccccc2)s1	-1.2	x	x	0.6	x	-2.6
CSc1ccccc1C(=O)OCC(=O)N1CCCC1=O	x	x	x	x	x	-1.2
CCOC(=O)c1cc(-c2ccccc2)sc1NC(=S)Nc1cc(C)ccn1	-0.3	-47.0	-21.1	-57.4*	-87.2	5.0
CN(C)S(=O)(=O)c1cccc(NC(=O)c2ccc(Sc3nncn3C)c([N+](=O)[O-])c2)c1	1.7	-5.3	0.4	1.3	-6.5	1.9
CCn1c(CNc2ccc(Cl)cc2)nnc1SCC#N	4.9	x	x	0.8	3.0	3.3

Screening results as filed in PubChem BioAssay.
